Data taken from PubChem BioAssay AID449754 (Broad Institute, 2010).
Records with an inconclusive call do not appear. Activity calls are given as the source filed them.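 Rule for the calls: active = compounds whose fitted caspase activation AC50 is no more than tenfold above the top tested dose; inconclusive = flat fit with 30 to 70% activity, or a failed fit; inactive = the rest.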

system: MEF Bax/Bak KO A1-BIM, caspase-Glo luminescence, 3 h; assay: caspase activation in Bax/Bak-deficient MEFs, dose response, counter-screen for A1 inhibitor project, cell-based, Bax-Bak knockout MEF, A1-2A-BIM, luminescence (AID 449754);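 note: counterscreen where caspase activation signals off-target toxicity not A1 inhibition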
Procedure, shortened: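 Material: A1-2A-BIM MEFs lacking Bax and Bak / Buffer or medium: RPMI-1640, 10% FBS / Compound: 100 nL pinned compound per well / Timing: 3 h compound at 37 °C, 1 h detection at RT / Technique: CaspaseGlo luminescence, reagent diluted 1:1 in 50 mM HEPES / Read-out basis: caspase activity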

Row | Structure (SMILES) | AC50
1 | CC(=O)OC(C)(C)/C=C/C(=O)[C@](C)(O)C1[C@H](O)C[C@@]2(C)C3CC=C4C(C[C@H](O)C(=O)C4(C)C)[C@]3(C)C(=O)C[C@]12C (stereo partly drawn) | > 35 µM (inactive)
2 | COc1ccc(S(=O)(=O)N2CC(O)CC2C(=O)OCC(=O)Nc2ccc(Cl)cn2)cc1 (stereo not drawn) | > 35 µM (inactive)
3 | COc1ccc(-c2nc(NC(=O)c3n[nH]c(=O)c4ccccc34)sc2C)cc1 | > 35 µM (inactive)
4 | CC(C)CC(NC(=O)c1ccc(Cl)cc1)C(=O)OCC(=O)c1ccc2c(c1)NC(=O)CO2 (stereo not drawn) | 6.3 µM
5 | COc1ccc2c(-c3cc4ccc(OCc5ccc(F)cc5)cc4oc3=O)cc(=O)oc2c1 | 36.6 µM
6 | COc1ccc(C2Nc3ccc4ccccc4c3-c3c2c(=O)oc2ccccc32)cc1 (stereo not drawn) | 18.7 µM
7 | CC(C)(C)C1CCc2onc(C(=O)Nc3cccc(O)c3)c2C1 (stereo not drawn) | > 35 µM (inactive)
8 | COc1cc(CN2CCN(c3cc(C)ccc3C)CC2)ccc1O | > 35 µM (inactive)
9 | O=C(NCc1ccccc1Cl)c1cccc2c1C(=O)c1ccc(-c3ccc(OC(F)(F)F)cc3)cc1S2(=O)=O | > 35 µM (inactive)
10 | C#CC(=O)N(c1cc(OC)ccc1OC)C(C(=O)NC1CCCC1)c1cccs1 (stereo not drawn) | > 35 µM (inactive)
11 | Oc1[nH]c2ccc(Br)cc2c1N=NC(=S)Nc1ccc(F)cc1 | > 35 µM (inactive)
12 | O=C(Nc1ccc(Cl)cc1Cl)c1cccc(N2C(=O)C=CC2=O)c1 | > 35 µM (inactive)
13 | COc1ccc2c(c1)[nH]c1c(=O)n(/N=C/C3C(C)C=C(C)CC3C)c(=O)[nH]c12 (stereo not drawn) | > 35 µM (inactive)
14 | C=C1/C=C(\C)[C@](C)(O)C[C@H](O)CC(=O)[C@H](O)[C@@H](O)[C@H](C)C[C@H](C)OC(=O)/C(C)=C/CC/C=C/[C@@H]2O[C@H]2C[C@H](C)C1 | > 35 µM (inactive)
15 | CCOC(=O)/C=c1\s/c(=C\c2ccc(C(=O)OC)cc2)c(=O)n1CC(=O)Nc1ccccc1 | > 35 µM (inactive)
16 | COc1cc(NC(=O)c2cccs2)ccc1NC(=O)c1cc2ccccc2o1 | > 35 µM (inactive)
17 | COc1cc(C(=O)Nc2cc3c(cc2N2CCCCC2)n(C)c(=O)n3C)cc(OC)c1OC | > 35 µM (inactive)
18 | COc1cc2cnc(-c3ccccc3)c(-c3cccc(C(F)(F)F)c3)c2cc1OC | > 35 µM (inactive)
